The text below walks through data of publication PMC3780561 (Molecular cancer therapeutics, 2013).

Like-named read-outs stand apart in the source and are kept apart here. A value given as a limit tells only on which side of the number the result lay.

In the test the test system is NSCLC cell lines (A549, H23 and H358). Briefly: Cell viability, modified MTT assay, 24 h. Particulars: read-out: 24 h-IC50. In kind it is cell-based, human. The gist of the method:
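ATCC-sourced A549 (p53 wild-type), H23 (p53-mutant) and H358 (p53-null) cells were grown per ATCC. Viability after 24 h exposure to test compound or sulindac metabolites was measured by modified MTT assay. 24-h IC50 was derived from viability curves.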

As for `CSc1ccc(/C=C2/C(C)=C(CC(=O)O)c3cc(F)ccc32)cc1` [sulindac sulfide], the IC50 (Homo sapiens, 24 h) lay within 159 to 222 µM. `CC1=C(CC(=O)O)c2cc(F)ccc2/C1=C\c1ccc(S(C)(=O)=O)cc1` [sulindac sulfone]: under “range among A549, H23 and H358 cells”, the IC50 was 566 to 1900 µM. `CC1=C(CC(=O)O)c2cc(F)ccc2/C1=C\c1ccc([S+](C)[O-])cc1` (stereo not drawn) [sulindac]: the IC50 (Homo sapiens, 24 h) is more than 1000 µM.
